Experimental data published in ChEMBL document CHEMBL1124534, “Synthesis, mechanism of action, and biological evaluation of mitosenes” (1989).
≈ marks a conversion by molar mass, not a printed value.

What was measured:
Mus musculus [1] = experiment: Body wieght treated/body weight untreated controls of compound (12.5 mg/kg) was evaluated in vivo for antitumor activity against MAC 16 in female NMRI mice on day 12; type: functional
Mus musculus [2] = experiment: Median survival time in days for antitumor activity against P388 Leukemia in CD2 mice at single dose treatment of 8 mg/Kg
Mus musculus [3] = experiment: Median survival time in days for antitumor activity against P388 Leukemia in CD2 mice at fractioned dose treatment of 2.5 mg/kg; type: functional
Method in brief: (§1)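 P388 leukemia-bearing mice were dosed intraperitoneally once daily for 9 consecutive days (fractioned schedule). The read-out was median survival time in days, reported alongside %T/C and % body weight change.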

Mus musculus [4] = experiment: Relative tumor size on day 28 was reported when compound (6 mg/kg/day) administered to inhibit growth of human tumor xenograft GXF 97 in nude mice; type: functional
Method in brief: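 GXF 97 human gastric xenograft grown subcutaneously in nude mice for 24 days, then mice randomized; treatment began 1 day later. Fractioned ip injections on days 1-4, or single iv injection on day 1; 4-5 mice per group. Tumor size from length and width; relative tumor size (% of controls) read at day 28.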

Mus musculus [5] = experiment: Compound (10 mg/Kg) was evaluated in vivo for antitumor activity against MAC 13 in female NMRI mice on day 2 and ratio of tumor weight of treated to that of control was determined
Mus musculus [6] = experiment: Median survival time in days for antitumor activity against P388 Leukemia in CD2 mice at a single dose treatment of 6 mg/kg; type: functional
Method in brief: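 P388 leukemia-bearing mice were given one intraperitoneal injection. The read-out was median survival time in days, reported alongside %T/C and % body weight change.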

Mus musculus [7] = experiment: Compound (12.5 mg/Kg) was evaluated in vivo for antitumor activity against MAC 16 in female NMRI mice on day 12 and ratio of tumor weight of treated to that of control was determined; type: functional
Mus musculus [8] = experiment: Ability of intraperitoneally administered compound (6 mg/kg/day) to inhibit growth of human tumor xenograft GXF 97 was assessed on day 21 in nude mice; type: functional
Method in brief: (§2)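 GXF 97 human gastric xenograft grown subcutaneously in nude mice for 24 days, then randomized; dosing began 1 day later as ip injections on days 1-4. Groups had 4-5 mice. Tumor length and width were measured. %T/C = median relative tumor size of treated / median relative tumor size of controls.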

Mus musculus [9] = experiment: Mean relative body weight change of treated / mean relative body weight change of control when compound (6 mg/kg/day) administered to inhibit growth of human tumor xenograft GXF 97 was reported at day 28 in nude mice; type: functional
Method in brief: (§3)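 GXF 97 xenograft grown subcutaneously in nude mice for 24 days, then randomized; ip dosing began 1 day later, given on days 1-4, with 4-5 mice per group. Read-out is mean relative body weight change of treated divided by mean relative body weight change of controls, in %.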

Mus musculus [10] = experiment: Percent T/C ([…]) for antitumor activity against P388 Leukemia in CD2 mice at fractioned dose treatment of 2.5 mg/kg; type: functional
Method in brief: (§4)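 Mouse P388 leukemia model. Drugs were given intraperitoneally, either as a single injection or once daily for 9 consecutive days (fractioned schedule). Outcomes were median survival time in days, %T/C, and % body weight change.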

Mus musculus [11] = experiment: Percent T/C ([…]) for antitumor activity against P388 Leukemia in CD2 mice at a single dose treatment of 6 mg/kg; type: functional
Method in brief: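 P388 leukemia mice given a single intraperitoneal injection. Median survival time (days) and body weight change were recorded. %T/C was derived from the survival of treated versus control mice.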

Mus musculus [12] = experiment: Ability of intraperitoneally administered compound (6 mg/kg/day) to inhibit growth of human tumor xenograft GXF 97 was assessed on day 14 in nude mice; type: functional; method in brief: as §2
Mus musculus [13] = experiment: Percent inhibition of compound (10 mg/Kg) was evaluated in vivo for antitumor activity against MAC 13 in female NMRI mice on day 2; type: functional
Method in brief: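 MAC 13 in female NMRI mice. Drugs were given in arachis oil BP by ip route on day 2 or day 29. % inhibition was derived from treated/untreated control tumor weight (volume); a negative value indicates stimulation.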

Mus musculus [14] = experiment: Percent change in body weight [(day 6 - day 1)/ day 1] when P388 Leukemic CD2 mice were treated with a compound (6 mg/kg); type: functional
Mus musculus [15] = experiment: Median survival time in days for antitumor activity against P388 Leukemia in CD2 mice at fractioned dose treatment of 1.5 mg/Kg; type: functional; method in brief: as §1
Mus musculus [16] = experiment: Percent T/C ([…]) for antitumor activity against P388 Leukemia in CD2 mice at fractioned dose treatment of 1.5 mg/Kg; type: functional; method in brief: as §4
Mus musculus [17] = experiment: Percentage change in body weight [(day 6 - day 1)/ day 1] for antitumor activity against P388 Leukemia in CD2 mice at fractioned dose treatment of 2.5 mg/kg; type: functional; method in brief: as §4
Mus musculus [18] = experiment: Percent T/C ([…]) for antitumor activity against P388 Leukemia in CD2 mice at fractioned dose treatment of 8 mg/Kg; type: functional; settings: in the assay text read “single dose” for “fractioned dose”; method in brief: as §4
Mus musculus [19] = experiment: Compound ((12.5 mg/Kg) was evaluated in vivo for antitumor activity against MAC 16 in female NMRI mice on day 4 and ratio of tumor weight of treated to that of control was determined; type: functional
Mus musculus [20] = experiment: Percentage change in body weight [(day 6 - day 1)/ day 1] for antitumor activity against P388 Leukemia in CD2 mice at fractioned dose treatment of 1.5 mg/Kg; type: functional; method in brief: as §4
Mus musculus [21] = experiment: Ability of intraperitoneally administered compound (6 mg/kg/day) to inhibit growth of human tumor xenograft GXF 97 was assessed on day 28 in nude mice; type: functional; method in brief: as §2
WiDr = experiment: In vitro antitumor activity against WiDr colon carcinoma tumor cell line was determined; type: functional; settings: Homo sapiens, read-out: ID50 (the source's name)
Method in brief: (§5)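 Cell growth inhibition in vitro measured by the PIT method, with mitomycin C as positive reference.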

Mus musculus [22] = experiment: Percentage change in body weight [(day 6 - day 1)/ day 1] for antitumor activity against P388 Leukemia in CD2 mice at fractioned dose treatment of 8 mg/Kg; type: functional; settings: in the assay text read “single dose treatment” for “fractioned dose treatment”; method in brief: as §4
L1210 = experiment: In vitro antitumor activity against L1210 lymphocytic leukemia tumor cell line was determined; type: functional; settings: Mus musculus, read-out: ID50 (the source's name)
Method in brief: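 Inhibition of L1210 leukemia colony formation in vitro, with mitomycin C as positive reference.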

A204 = experiment: In vitro antitumor activity against A204 rhabdomyosarcoma tumor cell line was determined; type: functional; settings: Homo sapiens, read-out: ID50 (the source's name); method in brief: as §5
Mus musculus [23] = experiment: Mean relative body weight change of treated / mean relative body weight change of control when compound (6 mg/kg/day) administered to inhibit growth of human tumor xenograft GXF 97 was reported at day 14 in nude mice; type: functional; method in brief: as §3
Mus musculus [24] = experiment: Body wieght treated/body weight untreated controls of compound (12.5 mg/kg) was evaluated in vivo for antitumor activity against MAC 16 in female NMRI mice on day 4; type: functional
Mus musculus [25] = experiment: Mean relative body weight change of treated / mean relative body weight change of control when compound (6 mg/kg/day) administered to inhibit growth of human tumor xenograft GXF 97 was reported at day 21 in nude mice; type: functional; method in brief: as §3

Compound: COC1=C(C)C(=O)c2c(c(COC(C)=O)c3n2CCC3OC(C)=O)C1=O (stereo not drawn)
- BW (Mus musculus [1]): 78%
- MST (Mus musculus [2]): 9 days
- MST (Mus musculus [3]): 16.5 days
- Relative TS (Mus musculus [4]): 26.2%
- T/C (Mus musculus [5]): 73%
- MST (Mus musculus [6]): 13 days
- T/C (Mus musculus [7]): 120%
- T/C (Mus musculus [8]): 5.9%
- BWC (Mus musculus [9]): 74.1%
- T/C (Mus musculus [10]): 150%
- T/C (Mus musculus [11]): 118%
- T/C (Mus musculus [12]): 16.8%
- I (Mus musculus [13]): 27%
- BWC (Mus musculus [14]): -4.7%
- MST (Mus musculus [15]): 15.5 days
- T/C (Mus musculus [16]): 141%
- BWC (Mus musculus [17]): 2%
- T/C (Mus musculus [18]): 82%
- T/C (Mus musculus [19]): 102%
- BWC (Mus musculus [20]): 8.3%
- T/C (Mus musculus [21]): 3.9%
- IC50 (WiDr): 0.01 µg/mL (≈ 0.0277 µM)
- BWC (Mus musculus [22]): -7.1%
- IC50 (L1210): 0.14 µg/mL (≈ 0.387 µM)
- IC50 (A204): 0.001 µg/mL (≈ 0.00277 µM)
- BWC (Mus musculus [23]): 71%
- BW (Mus musculus [24]): 105%
- BWC (Mus musculus [25]): 73.5%
